Source: ChEMBL document CHEMBL3612019, “Revisiting 1,3,4-Oxadiazol-2-ones: Utilization in the Development of ABHD6 Inhibitors” (Bioorg Med Chem, 2015)
Active and inactive are the calls of the source. The calls are words filed in the database; no cut-off is given here.

Assays:
[1] = target: T1, Fatty-acid amide hydrolase 1 (Homo sapiens) (UniProt O00519); test: Inhibition of human FAAH expressed in COS7 cell membranes at 10 uM pre-incubated for 10 mins before [3H]-AEA substrate addition by liquid scintillation counting; conditions: COS-7
T1 sequence (whole entry): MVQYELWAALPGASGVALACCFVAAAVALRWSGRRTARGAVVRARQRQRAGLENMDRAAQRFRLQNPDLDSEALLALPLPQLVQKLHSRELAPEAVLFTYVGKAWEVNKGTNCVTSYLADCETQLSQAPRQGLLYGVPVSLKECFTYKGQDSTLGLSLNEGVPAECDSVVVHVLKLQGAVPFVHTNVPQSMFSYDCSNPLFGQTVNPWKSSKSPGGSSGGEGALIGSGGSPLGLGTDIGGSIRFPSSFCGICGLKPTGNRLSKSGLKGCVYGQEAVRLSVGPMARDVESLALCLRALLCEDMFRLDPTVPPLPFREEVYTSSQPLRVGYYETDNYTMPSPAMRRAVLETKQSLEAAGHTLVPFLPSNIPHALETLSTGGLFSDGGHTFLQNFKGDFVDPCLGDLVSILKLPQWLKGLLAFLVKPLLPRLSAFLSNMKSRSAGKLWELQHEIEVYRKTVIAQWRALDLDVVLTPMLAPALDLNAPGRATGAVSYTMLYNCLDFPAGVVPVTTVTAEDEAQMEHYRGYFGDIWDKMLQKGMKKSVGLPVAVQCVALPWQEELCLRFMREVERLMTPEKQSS

[2] = target: T2, Lysophosphatidylserine lipase ABHD12 (Homo sapiens) (UniProt Q8N2K0); test: Inhibition of human ABHD12 expressed in HEK293 cells assessed as remaining enzyme activity at 1 uM pre-incubated for 10 mins before 2-AG substrate addition by HPLC method; type: cell-based
T2 sequence (whole entry): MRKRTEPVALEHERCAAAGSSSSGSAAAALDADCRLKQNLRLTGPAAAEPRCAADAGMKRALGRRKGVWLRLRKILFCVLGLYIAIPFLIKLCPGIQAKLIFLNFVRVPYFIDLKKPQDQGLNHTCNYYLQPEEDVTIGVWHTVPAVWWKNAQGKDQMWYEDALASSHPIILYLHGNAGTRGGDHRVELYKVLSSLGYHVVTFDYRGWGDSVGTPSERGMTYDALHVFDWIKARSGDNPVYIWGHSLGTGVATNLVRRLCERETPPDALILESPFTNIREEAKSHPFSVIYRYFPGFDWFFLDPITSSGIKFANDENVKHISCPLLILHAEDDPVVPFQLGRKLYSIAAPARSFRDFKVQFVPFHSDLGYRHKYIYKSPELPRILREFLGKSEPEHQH

[3] = target: T3, Monoacylglycerol lipase ABHD6 (Homo sapiens, UniProt Q9BV23); test: Inhibition of human ABHD6 expressed in HEK293 cells assessed as reduction in glycerol production from 1-AG hydrolysis pre-incubated for 30 mins before 1-AG substrate addition and measured 90 mins post substrate addition by fluorescence method; type: cell-based
T3 sequence (Q9BV23 whole entry): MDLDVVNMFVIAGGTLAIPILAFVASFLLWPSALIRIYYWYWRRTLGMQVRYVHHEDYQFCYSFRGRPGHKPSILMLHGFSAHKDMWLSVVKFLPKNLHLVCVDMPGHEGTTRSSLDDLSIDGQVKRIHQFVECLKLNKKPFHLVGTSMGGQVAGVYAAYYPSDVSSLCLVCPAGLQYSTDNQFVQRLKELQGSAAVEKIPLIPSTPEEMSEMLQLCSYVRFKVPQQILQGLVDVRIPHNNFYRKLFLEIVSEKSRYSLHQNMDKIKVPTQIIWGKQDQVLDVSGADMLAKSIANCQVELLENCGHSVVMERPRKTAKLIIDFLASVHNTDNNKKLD
Outline: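 hABHD6-HEK293 lysates pretreated 30 min with DMSO or inhibitor, then given 1-AG (12.5 µM final). Glycerol release was followed kinetically by fluorescence (emission 590 nm). Blanks without lysate were subtracted. IC50 was taken at the 90 min time point by nonlinear fitting of dose–response curves.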

[4] = target: T4, Fatty-acid amide hydrolase 1 (Mus musculus) (UniProt O08914); test: Inhibition of FAAH in mouse whole brain membranes at 10 uM incubated for 1 hr by TAMRA-FP probe based competitive activity-based protein profiling assay; type: cell membranes; conditions: Membrane
T4 sequence (whole entry): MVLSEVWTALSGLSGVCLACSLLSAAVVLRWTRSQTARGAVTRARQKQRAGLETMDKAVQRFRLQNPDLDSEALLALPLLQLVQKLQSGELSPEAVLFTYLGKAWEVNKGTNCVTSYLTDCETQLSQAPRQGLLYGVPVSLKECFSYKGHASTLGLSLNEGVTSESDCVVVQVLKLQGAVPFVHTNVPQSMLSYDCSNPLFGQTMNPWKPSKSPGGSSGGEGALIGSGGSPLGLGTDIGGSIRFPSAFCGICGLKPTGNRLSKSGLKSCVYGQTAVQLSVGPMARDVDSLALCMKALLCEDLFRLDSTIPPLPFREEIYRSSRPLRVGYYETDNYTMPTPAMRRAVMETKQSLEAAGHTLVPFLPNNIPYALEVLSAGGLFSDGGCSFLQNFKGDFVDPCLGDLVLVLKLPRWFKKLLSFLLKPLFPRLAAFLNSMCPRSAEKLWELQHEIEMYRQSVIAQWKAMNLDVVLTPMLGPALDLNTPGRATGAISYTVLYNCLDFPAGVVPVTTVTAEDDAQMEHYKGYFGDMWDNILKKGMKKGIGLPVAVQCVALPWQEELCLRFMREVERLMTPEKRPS
Outline: (§1)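 Competitive ABPP on mouse brain membranes (100 µg) treated 1 h with DMSO or inhibitor. TAMRA-FP labelling then ran 1 h at RT (final probe 2 µM). Reaction was quenched with gel loading buffer and proteins resolved by 10% SDS–PAGE for fluorescent band read-out. WWL70 located the ABHD6 band. Gels are representative of two experiments.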

[5] = target: T5, Lysophosphatidylserine lipase ABHD12 (Mus musculus) (UniProt Q99LR1); test: Inhibition of ABHD12 in mouse whole brain membranes at 10 uM incubated for 1 hr by TAMRA-FP probe based competitive activity-based protein profiling assay; type: cell membranes; conditions: Membrane; outline: as §1
T5 sequence (whole entry): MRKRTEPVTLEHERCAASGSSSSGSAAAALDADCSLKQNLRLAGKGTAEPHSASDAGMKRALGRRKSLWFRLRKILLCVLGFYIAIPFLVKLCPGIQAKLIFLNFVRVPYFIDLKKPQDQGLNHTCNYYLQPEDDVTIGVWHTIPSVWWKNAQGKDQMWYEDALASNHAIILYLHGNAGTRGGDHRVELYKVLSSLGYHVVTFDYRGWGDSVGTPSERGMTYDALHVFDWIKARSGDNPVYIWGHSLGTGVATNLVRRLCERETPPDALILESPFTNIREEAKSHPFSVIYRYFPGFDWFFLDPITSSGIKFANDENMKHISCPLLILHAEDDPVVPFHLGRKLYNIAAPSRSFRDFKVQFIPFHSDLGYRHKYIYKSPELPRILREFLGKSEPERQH

`Nc1cccc(Cn2nc(Oc3ccccc3)oc2=O)c1` was tested. Which inhibition [1] did it give?
The inhibition was 25%.

And the inhibition [2]?
Its inhibition is “inactive”.

What about the IC50 [3] of the same molecule?
The IC50 was 73 nM.

And the inhibition [4]?
The inhibition was “Active”.

What about the inhibition [5] of the same molecule?
The inhibition was “Active”.

Which inhibition [1] does the source give for `COc1nn(Cc2cccc(N)c2)c(=O)o1` here?
Its inhibition is 18%.

And the inhibition [2]?
Its inhibition is “inactive”.

What about the IC50 [3] of the same molecule?
Its IC50 is 216 nM.

What about the inhibition [4] of the same molecule?
Its inhibition is “inactive”.

And the inhibition [5]?
Its inhibition is “inactive”.
